These results are taken from ChEMBL document CHEMBL1139463, “SAR by MS: discovery of a new class of RNA-binding small molecules for the hepatitis C virus: internal ribosome entry site IIA subdomain” (J Med Chem, 2005).

Structures are written as SMILES.

The nature of series [1]: Binding affinity to HCV 29-mer 2A RNA by MS based binding assay. Details: species or system Hepacivirus hominis.
A short description of series [2]: Binding affinity to HCV 40-mer RNA by MS based binding assay. Details: species or system Hepacivirus hominis.
Series [3] deals with Hepatitis C virus. The experiment in a line: Reduction of HCV RNA levels by HCV replicon assay. It counts as functional, organism-based, Hepacivirus hominis. In short, it runs like this:
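HCV replicon cells treated with compound; intracellular HCV RNA levels quantified by RT-PCR.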
For orientation: A replicon is a self-replicating genome or part of one, used to study replication in cells.

Series [4] can be described thus: Cytotoxicity against Huh7 cells by MTT assay. Particulars: human. Type of series: cell-based, Huh-7. In short, it runs like this:
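Huh-7 cells; viability read by MTT; 50% cytotoxic concentration (CC50) reported.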
Background: Tetrazolium assays rely on reduction of a dye to a coloured formazan, in cell work by metabolically active cells.

On to `CC(C)CCOc1ccc2nc(N)n(CCCN(C)C)c2c1`, for which binding in series [1] was characterised by a dissociation constant (Kd) of 48 µM.

As for `CN(C)CCCn1c(N)nc2ccc3c(c21)CC(CN(C)C)CO3` (stereo not given), binding in series [2] was characterised by a dissociation constant (Kd) of 0.86 µM. In addition, the EC50 (commonly the concentration needed to bring the measured effect to its halfway point) in series [3] came out at 3.9 µM. Also, in series [4], the CC50 (commonly the concentration at which the toxic effect on the cells reaches its halfway point) is greater than 100 µM.

Consider `CN(C)CC1COc2ccc3nc4n(c3c2C1)CC(CN(C)C)CN4` (stereo not given), for which the affinity in series [2], expressed as Kd, was 0.72 µM. In series [3], this molecule returned an EC50 of 5.4 µM. In addition, the 50% cytotoxic concentration (CC50) in series [4] is greater than 100 µM.

Turning to `Nc1nc2ccccc2n1CCCN1CCCC1`, the equilibrium dissociation constant (Kd) (commonly the free concentration of one partner at which half of the binding sites on the other are occupied at equilibrium, for simple one-to-one binding) in series [1] came out at 125 µM.

`COc1ccc2c(c1)nc(N)n2CCCN(C)C`: the Kd in series [1] is greater than 200 µM.

In series [1], `COc1ccc2nc(N)n(CCCN(C)C)c2c1` returned an equilibrium dissociation constant (Kd) of 40 µM.

Molecule `CN(C)CCCOc1ccc2nc3n(c2c1)CC(CN(C)C)CN3` (stereo not given) displayed a Kd in series [2] of 3.5 µM. This molecule came in with a concentration for a half-maximal effect (EC50) in series [3] of 29 µM. The molecule also returned a 50% cytotoxic concentration (CC50) in series [4] greater than 100 µM.

In the case of `CN(C)CCCOc1ccc2nc(N)n(CCCN(C)C)c2c1`, the values for the Kd in series [1] and in series [2] were 10 µM and 17 µM, respectively. In series [3], the response was half-maximal at 37 µM (EC50). This molecule also gave a CC50 in series [4] greater than 100 µM.

The molecule `CN(C)CCCn1c(N)nc2ccc(OCCN(C)C)cc21` returned a Kd in series [1] of 8 µM.

In series [1], `CN(C)CCCOc1ccc2c(c1)nc(N)n2CCCN(C)C` showed a Kd greater than 100 µM.

In series [1], `CCN(CC)CCCn1c(N)nc2ccccc21` came in with a dissociation constant (Kd) of 130 µM.

In turn, `CCCCN(CCCC)CCCn1c(N)nc2ccccc21` registered an equilibrium dissociation constant (Kd) in series [1] greater than 200 µM.

`CN(C)CCCOc1ccc2nc(N)[nH]c2c1`: the dissociation constant Kd in series [1] was greater than 100 µM.

On to `CN(C)CCCOc1ccc2ncn(CCCN(C)C)c2c1`, for which the Kd in series [1] was greater than 100 µM.

Turning to `Nc1nc2ccccc2n1CCCN1CCOCC1`, the Kd in series [1] was greater than 200 µM.

On to `CN(C)CCCCOc1ccc2nc(N)n(CCCN(C)C)c2c1`, for which, in series [1], the equilibrium dissociation constant (Kd) was determined as 7 µM.

Turning to `COc1cccc2nc(N)n(CCCN(C)C)c12`, the Kd in series [1] came to 50 µM.

The molecule `CN(C)CCCn1c(N)nc2ccc(OCc3ccccc3)cc21` had a dissociation constant (Kd) in series [1] of 99 µM.

`CN(C)CCCn1c(N)nc2ccc3c(c21)CC(CN(C)C)O3` (stereo not given): binding in series [2] was put at a Kd of 1.7 µM. It took 1.5 µM to reach a half-maximal effect in series [3] (EC50). The molecule further showed a CC50 in series [4] greater than 100 µM.

Molecule `COc1cccc2c1nc(N)n2CCCN(C)C` returned a Kd in series [1] greater than 200 µM.

For the molecule `CN(C)CCCn1c(N)nc2ccccc21`, the Kd in series [1] was 100 µM; in series [2] it was greater than 100 µM. The half-maximal cytotoxic concentration (CC50) in series [4] was greater than 100 µM.

Consider `CCCn1c(N)nc2ccccc21`, for which, in series [1], the Kd is greater than 200 µM.
